Data on 29 compounds can be found in ChEMBL document CHEMBL1671789, “Evaluation of quinazoline analogues as glucocerebrosidase inhibitors with chaperone activity” (J Med Chem, 2011).

The test system of assay [1] is T1, Lysosomal acid glucosylceramidase (Homo sapiens), P04062 [N409S].
T1 sequence (whole entry): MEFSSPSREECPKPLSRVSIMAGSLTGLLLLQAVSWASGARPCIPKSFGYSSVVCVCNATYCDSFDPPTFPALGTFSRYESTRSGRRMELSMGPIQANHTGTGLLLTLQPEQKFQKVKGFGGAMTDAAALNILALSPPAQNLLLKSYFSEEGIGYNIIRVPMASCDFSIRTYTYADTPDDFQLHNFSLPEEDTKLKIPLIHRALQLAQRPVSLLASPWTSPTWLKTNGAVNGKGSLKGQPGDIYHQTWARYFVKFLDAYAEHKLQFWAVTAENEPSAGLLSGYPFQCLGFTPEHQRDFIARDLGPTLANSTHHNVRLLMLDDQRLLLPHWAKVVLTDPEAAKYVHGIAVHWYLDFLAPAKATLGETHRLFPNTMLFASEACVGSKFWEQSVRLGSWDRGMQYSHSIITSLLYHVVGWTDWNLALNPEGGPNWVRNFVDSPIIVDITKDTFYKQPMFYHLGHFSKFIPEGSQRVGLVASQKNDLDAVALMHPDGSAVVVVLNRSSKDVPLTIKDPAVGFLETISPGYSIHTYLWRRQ
Kind of assay: Activity at recombinant Gcase N370S mutant in human spleen homogenates assessed as hydrolysis of 4-MU-beta-D-glucose at 50 uM. In kind it is tissue-based. The method in brief: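 Enzyme source: human spleen homogenate, 27 μg/well, in 50 mM citric acid/K2PO4 buffer pH 5 with 0.01% Tween20. Compound pin-transferred and preincubated 5 min at room temperature. Substrate 4MU-β-glc at 1 mM final, 45 min at 37 °C. Stopped with 1 M NaOH/1 M glycine pH 10. Fluorescence read at 365 nm excitation, 440 nm emission.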

A short description of assay [2]: Inhibition of alpha-galactosidase.
A short description of assay [3]: Inhibition of alpha-glucosidase.
Assay [4] deals with T2, Lysosomal acid glucosylceramidase (Homo sapiens) (UniProt P04062).
T2 sequence (whole entry): T1 sequence (whole entry) with S409N

Assay [5] deals with T2, Lysosomal acid glucosylceramidase (Homo sapiens). The source holds these as a separate data set.
Assay [6] shares this target. Kind of assay: Binding affinity to recombinant Gcase assessed as change in melting temperature at 400 uM by fluorescence thermal shift technique. The method in brief: (§1)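 Differential scanning fluorometry on recombinant wild-type GC at 2 μM final with SYPRO Orange, in 150 mM phosphate/citrate pH 4.8. 12-point DMSO dilution series, final 0.1–600 μM, 2% DMSO final; DMSO-only control. Heated 20 to 95 °C at 0.1 °C/s. Fluorescence read at 490 nm excitation, 575 nm emission. Tm derived from melt curves; shift is relative to the protein-only control.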

Assay [7] has the same target. Kind of assay: Binding affinity to recombinant Gcase assessed as change in melting temperature at 300 uM by fluorescence thermal shift technique. The method in brief:
as §1

Assay [8] shares this target. The source holds these as a separate data set.
Assay [9] shares this target. The source holds these as a separate data set.
The target is the same in assay [10]. This is another data set of the same source.
The subject of assay [11] is T1, Lysosomal acid glucosylceramidase (Homo sapiens), P04062 [N409S]. Kind of assay: Increase of GCase N370S mutant trafficking to lysosomes in human fibroblast cells assessed as colocalization of Gcase with Lamp2 at 10 uM after 5 days by immunofluorescence method. The format is cell-based. The method in brief: (§2)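 Primary dermal fibroblasts from N370S/N370S Gaucher patients and a control, in chamber slides. Compounds given for five days, range 1 nM to 25 μM. Cells fixed in 3% paraformaldehyde and permeabilized with 0.1% Triton-X. Stained with rabbit anti-GCase R386 (1:500) and mouse anti-LAMP1 or LAMP-2 (1:100), then Alexa-conjugated secondaries and DAPI. Imaged by confocal microscopy for GC/LAMP2 colocalization.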

Assay [12] concerns the target T2, Lysosomal acid glucosylceramidase (Homo sapiens). Put plainly: Increase of GCase trafficking to lysosomes in human fibroblast cells assessed as colocalization of Gcase with Lamp2 at 10 uM after 5 days by immunofluorescence method. The format is cell-based. The method in brief: as §2
For assay [13] the target is unchanged. This is another data set of the same source.
The target is the same in assay [14]. The source holds these as a separate data set.

Where a chain is given by its changes, count along the chain named. Calls of active or inactive are those of the source.

The ΔTm is the shift of the melting midpoint relative to a reference.

Regarding `CN1CCN(c2nc(-c3cccs3)nc3ccccc23)CC1`, the result in assay [1], in [2] and in assay [3] was inactive.
`CCCN1CCN(c2nc(-c3cccs3)nc3ccccc23)CC1`: the result in assay [1], in assay [2] and in assay [3] was inactive.
With `O=S(=O)(c1ccc(Cl)cc1)N1CCN(c2nc(-c3ccc(F)cc3)nc3cc(Cl)ccc23)CC1`, the result in [1], in [2] and in assay [3] was inactive.
For `Cc1ccc(S(=O)(=O)N2CCN(c3nc(-c4cccs4)nc4c3ncn4COC(=O)C(C)(C)C)CC2)cc1`, the outcome in assay [1], in assay [2] and in assay [3] was inactive.
For the compound `Cc1ccc(S(=O)(=O)N2CCN(c3nc(-c4cccs4)nc4[nH]cnc34)CC2)cc1`, the result in assay [1], in assay [2] and in assay [3] was inactive.
For `CCN1CCN(c2nc(-c3cccs3)nc3ccccc23)CC1`, the outcome in [1], in assay [2] and in assay [3] was inactive.
On to `Cc1ccc(S(=O)(=O)N2CCN(c3nc(-c4ccc(F)cc4)nc4cc(Cl)ccc34)CC2)cc1`, for which the outcome in assay [1], in assay [2] and in assay [3] was inactive.
Take `Cc1ccc(S(=O)(=O)N2CCN(c3nc(C(N)=O)nc4ccccc34)CC2)cc1`: the result in assay [1], in assay [2] and in assay [3] was inactive.
For the compound `O=S(=O)(c1ccc(C(F)(F)F)cc1)N1CCN(c2nc(-c3cccs3)nc3cc(Cl)ccc23)CC1`, the outcome in [1], in assay [2] and in [3] was inactive.
For the compound `Cc1ccc(S(=O)(=O)N2CCN(c3nc(C#N)nc4ccccc34)CC2)cc1`, the outcome in assay [1], in [2] and in assay [3] was inactive.
On to `O=S(=O)(c1ccc(F)cc1)N1CCN(c2nc(-c3ccc(F)cc3)nc3cc(Cl)ccc23)CC1`, for which the result in assay [1], in assay [2] and in [3] was inactive.
As to `O=S(=O)(c1ccc(F)cc1)N1CCN(c2nc(-c3ccccc3)nc3cc(Cl)ccc23)CC1`, the outcome in assay [1], in assay [2] and in assay [3] was inactive.
`O=S(=O)(c1ccccc1)N1CCN(c2nccc(-c3cccs3)n2)CC1`: the result in [1], in [2] and in [3] was inactive.
`O=S(=O)(c1ccc2ccccc2c1)N1CCN(c2nc(-c3cccs3)nc3ccccc23)CC1`: the ΔTm in [4] was 14.5 °C; in [5], -1.33 °C; in assay [6], 19.9 °C; in [7], 19.8 °C; in assay [8] it was 10.8 °C; in assay [9], 4.35 °C. For the same compound, the ΔTm is 1.6 °C in assay [10], 17.3 °C in assay [13] and -0.19 °C in assay [14]. Further, the result in assay [2] and in assay [3] was inactive. Further, the result in [11] and in [12] was Active.
`O=S(=O)(c1ccc(F)cc1)N1CCN(c2nc(-c3cccc(Br)c3)nc3ccccc23)CC1`: the result in assay [1], in assay [2] and in [3] was inactive.
With `O=S(=O)(c1ccc(Cl)cc1)N1CCN(c2nc(-c3cccc(Br)c3)nc3ccccc23)CC1`, the result in assay [1], in assay [2] and in assay [3] was inactive.
On to `Cc1ccc(S(=O)(=O)N2CCN(c3nc(-c4cccs4)nc4ccccc34)CC2)cc1`, for which the ΔTm in [4] was 9.89 °C; in assay [5], 0.03 °C; in [8] it was 5.18 °C; in assay [9], 0.84 °C; in assay [10] it was -1.4 °C; in assay [13] it was 11 °C. Besides, the ΔTm in assay [14] was -0.09 °C. The result in [2] and in assay [3] was inactive.
For the compound `Cc1ccc(-c2nc(N3CCN(S(=O)(=O)c4ccc(F)cc4)CC3)c3ccc(Cl)cc3n2)cc1`, the result in assay [1], in assay [2] and in assay [3] was inactive.
As to `O=S(=O)(c1ccc(Cl)cc1)N1CCN(c2nc(-c3ccc(Cl)cc3)nc3ccccc23)CC1`, the outcome in [1], in assay [2] and in [3] was inactive.
Consider `Cc1ccc(S(=O)(=O)N2CCC(c3nc(-c4cccs4)nc4ccccc34)CC2)cc1`, for which the result in [1], in assay [2] and in assay [3] was inactive.
`O=S(=O)(c1ccc(F)cc1)N1CCN(c2nc(-c3cccs3)nc3cc(Cl)ccc23)CC1`: the outcome in assay [1], in assay [2] and in assay [3] was inactive.
Turning to `O=S(=O)(c1ccccc1)N1CCN(c2nc(-c3ccc(F)cc3)nc3cc(Cl)ccc23)CC1`, the outcome in assay [1], in assay [2] and in assay [3] was inactive.
As for `Cc1ccc(S(=O)(=O)N2CCN(c3nc(-c4cccs4)cc4ccccc34)CC2)cc1`, the result in assay [1], in [2] and in [3] was inactive.
`Cc1ccc(S(=O)(=O)N2CCN(c3nc(-c4cncnc4)nc4ccccc34)CC2)cc1`: the result in assay [1], in [2] and in assay [3] was inactive.
For `Cc1ccc(S(=O)(=O)N2CCN(c3nc(-c4ncccn4)nc4ccccc34)CC2)cc1`, the outcome in assay [1], in [2] and in assay [3] was inactive.
Turning to `c1csc(-c2nc(N3CCN(Cc4ccc5c(c4)OCCO5)CC3)c3ccccc3n2)c1`, the result in [2] and in assay [3] was inactive.
Take `CC(=O)c1nc(N2CCN(S(=O)(=O)c3ccc(C)cc3)CC2)c2ccccc2n1`: the outcome in [2] and in assay [3] was inactive.
`O=S(=O)(c1ccc2c(c1)OCCO2)N1CCN(c2nc(-c3cccnc3)nc3ccccc23)CC1`: the outcome in [2] and in assay [3] was inactive.
For the compound `CN(CCN(C)c1nc(-c2cccs2)nc2ccccc12)C(=O)OC(C)(C)C`, the outcome in [2] and in [3] was inactive.
